Measurements published in paper PMC3230563 (International Journal of Nanomedicine, 2011).

Key:
rat = conditions: oral, no reference given; cited from earlier work
[1] = In vivo pharmacokinetics in rats; design: species or system Male Wistar rats; conditions: for half-life: T1/2, rat; for Tmax: Tmax average
In short: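 Fasted (12 h) male Wistar rats under 0.5% isoflurane received 200 μg/kg in isotonic solution by tail-vein bolus (n = 4). Serial intracardiac blood went into 0.109 M citrate from 2 min to 24 h, and plasma was stored at −20°C. Concentration came from an anti-Xa chromogenic calibration curve, with over-range samples diluted in human normal plasma. Noncompartmental PK used trapezoidal AUC; bioavailability was the dose-corrected oral/IV AUC ratio.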

[2] = male, Wistar, rat, plasma, iv, 200 ug/kg
[3] = male, Wistar, rat, plasma, iv, 200 ug/kg, IV bolus
[4] = male, Wistar, rat, plasma, po, 5 mg/kg
[5] = male, Wistar, rat, plasma, po, 5 mg/kg, 5 mg/kg Fp
[6] = male, Wistar, rat, plasma, sc, 200 ug/kg
[7] = rat, IV bolus, 200 μg/kg, listed as IV Fp solution

## CCCCCCCCCCCCCCCCCCN [SA, stearylamine]
rat
  LD50: 1395 mg/kg

## CCCCCCCCCCCCCCCC[N+](C)(C)C [CTAB, hexadecyltrimethyl ammonium bromide]
rat
  LD50: 410 mg/kg

## CO[C@H]1O[C@H](COS(=O)(=O)O)[C@@H](O[C@@H]2O[C@@H](C(=O)O)[C@@H](O[C@H]3O[C@H](COS(=O)(=O)O)[C@@H](O[C@@H]4O[C@H](C(=O)O)[C@@H](O[C@H]5O[C@H](COS(=O)(=O)O)[C@@H](O)[C@H](O)[C@H]5NS(=O)(=O)O)[C@H](O)[C@H]4O)[C@H](OS(=O)(=O)O)[C@H]3NS(=O)(=O)O)[C@H](O)[C@H]2OS(=O)(=O)O)[C@H](O)[C@H]1NS(=O)(=O)O [Fp, fondaparinux]
[1]; [2]
  AUC(0-inf): 2300 ng·h/mL
  Cmax: 1420 ± 120 ng/mL
[1]; male, Wistar, rat, plasma, iv, 200 ug/kg, Absolute bioavailability, IV bolus, 200 μg/kg (reference)
  bioavailability: 100%
[1]; male, Wistar, rat, plasma, iv, 200 ug/kg, MRT, IV bolus
  MRT: 1.17 h
[1]; [3]
  half-life: 1.8 h
  Tmax: 0.0333 h
[1]; [4]
  AUC(0-inf): 812 ng·h/mL
  Cmax: 60 ± 20 ng/mL
[1]; male, Wistar, rat, plasma, po, 5 mg/kg, MRT, 5 mg/kg Fp
  MRT: 1.36 h
[1]; [5]
  half-life: 0.862 ± 0.607 h
  Tmax: 2 h
[1]; [6]
  AUC(0-inf): 2570 ng·h/mL
  Cmax: 836 ± 190 ng/mL
  half-life: 1.47 ± 1.4 h
  Tmax: ≤ 1 h
[1]; male, Wistar, rat, plasma, sc, 200 ug/kg, MRT
  MRT: 3.87 h
[1]; oral Fp solution alone, 0.5, 2 mg/kg, limit of quantification 0.01 μg/mL
  anti-Xa level in rat plasma: below the limit of quantification
[1]; rat, IV bolus, 200 μg/kg
  Clearance: 490.52 ± 14.74 µL/min
[1]; [7]
  MRT: 1.8028 ± 0.4345 h
  T1/2: 1.175 ± 0.2938 h
[1]; rat, SC, 200 μg/kg
  Clearance: 493.89 ± 5.478 µL/min
[1]; rat, SC, 200 μg/kg, dose corrected AUC versus IV, listed as SC Fp solution
  Absolute bioavailability: 115.84 ± 17.92 (4) %
[1]; rat, SC, 200 μg/kg, listed as SC Fp solution
  Tmax average: 1 h
[1]; rat, oral, 5 mg/kg Fp
  Clearance: 455.43 ± 14.51 µL/min
